Experimental data as given in ChEMBL document CHEMBL4513216, “Probing the Open Global Health Chemical Diversity Library for Multistage-Active Starting Points for Next-Generation Antimalarials” (ACS Infect Dis, 2020).

Assay: Toxicity liver stage against HepG2, at 10uM
Type: cell-based
Design: test concentration 10 uM, cell line HepG2-A16-CD81EGFP
Settings: human, HepG2-A16-CD81EGFP cells; read-out: INHIBITION
Summary of the method: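 Uninfected HepG2-A16-CD81EGFP cells, 3 × 10^3 per well, 1536-well, plated on prespotted compound at 10 μM final, parasite-free screening media added to match infected plates; puromycin 10 μM positive, DMSO 0.5% negative; run in parallel with 48 h PbLuc assay at 37 °C, 5% CO2; viability by CellTiter-Glo luminescence, normalized to controls.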

| Structure (SMILES) | cytotoxicity at 10 µM [%] |
| --- | --- |
| Cc1cccc(C(=O)N2CCn3cnc(COCC4CC4)c3C2)n1 | 6.85 |
| OC1(CN2CCCC2)CCCN(c2ncnc3[nH]cnc23)C1 (stereo unspecified) | 11.3 |
| CC(NC(=O)c1cccc(CN2CCN(C)CC2)c1)c1ccccn1 (stereo unspecified) | -13.5 |
| CS(=O)(=O)Nc1nn(Cc2ccc(F)cc2)cc1Br | 5.88 |
| Cc1cccc(CN(Cc2ccccn2)Cc2ncc(C(C)(C)C)o2)c1 | 3.49 |
| Cc1cccc(C)c1NC(=O)c1cc(S(N)(=O)=O)c(C)o1 | -4.27 |
| CC(C)c1nnc2n1CC(CNc1cnc3ccccc3n1)CC2 (stereo unspecified) | -37.1 |
| CC(C)=CCN1C[C@@H]2CC[C@H]1CN(C(=O)c1ccc3nc[nH]c3c1)C2 | -1.31 |
| Cn1nc(C2CN(C(=O)c3cscn3)C2)c2nccnc21 | 2.21 |
| CCOc1ccc(C(F)(F)F)cc1NC(=O)N1CCNC(=O)C1 | -1.11 |
| Cc1ccoc1C(=O)N1C[C@@H](OCC2CCOCC2)[C@H]2OCCC[C@H]21 | 4.11 |
| CN(C(=O)C1CCCCC1)[C@@H]1CCC[C@@H](N2CCOCC2)[C@@H]1O | -6.33 |
| Cn1nc(C2CCCN(Cc3cc(F)ccc3F)C2)c2nccnc21 (stereo unspecified) | -12.9 |
| CN1CCC(N(C)C[C@H]2CC[C@@H](Cc3ccc4occc4c3)O2)CC1 | -9.27 |
| O=C1NCCN(Cc2ccoc2)C1CC(=O)N1CCc2sccc2C1 (stereo unspecified) | -3.45 |
| CC(C)CCNc1nnc(C(C)C)s1 | -10.6 |
| Cc1cc(C(F)(F)F)nc(CCNC(C)Cn2ccnc2)n1 (stereo unspecified) | 4.21 |
| COC(=O)C1CCN(c2cncc(-n3nc(C)cc3C)n2)CC1 | -9.44 |
| Cc1nonc1CN(C)Cc1nc(-c2ccccc2Cl)oc1C | -3.04 |
| CCS(=O)(=O)NC1CCCN(Cc2ccn(C)c(=O)c2)C1 (stereo unspecified) | -1.82 |
| COCc1nc(-c2ccc(S(=O)(=O)N3CCCC3)cc2)cs1 | -49.8 |
| Cc1n[nH]c(C2CN(C(=O)c3cc(C4CC4)on3)CCO2)n1 (stereo unspecified) | -9.63 |
| CC(C)Oc1cccc(C(=O)C2CCCN(C(=O)c3ccccn3)C2)c1 (stereo unspecified) | -7.67 |

| Structure (SMILES) | cytotoxicity at 10 µM [%] |
| --- | --- |
| Cc1cnc(C(C)(C)NC(=O)NCc2ccc(C#N)cc2F)s1 | 15.1 |
| COCC(=O)N1CCCn2c(CN3CCCC3)nnc2C1 | -130 |
| Cc1nc(C)n(C2CCCN(C(=O)c3cn4c(C)cccc4n3)C2)n1 (stereo unspecified) | -7.72 |
| CCC(NC(N)=O)c1ccccc1OCC(=O)N1CCCC1 (stereo unspecified) | -8.29 |
| CN(C(=O)c1ccccc1Cl)C1CCN(c2ccccn2)CC1 | -0.577 |
| Cc1nc(N)ccc1CC1COc2ccccc2C1 (stereo unspecified) | 3.79 |
| CN1CC(C(=O)NCCc2ccc3c(c2)OCCO3)CC1=O (stereo unspecified) | 5.51 |
| COCCn1c2c(ccc1=O)CC(NCc1cccnc1OC)CC2 (stereo unspecified) | -106 |
| CCCOc1ccc(CC2=NC(C)(CO)CO2)cc1 (stereo unspecified) | 24.8 |
| Cc1cccc(C(Nc2nccc(-c3ccc(C)nc3C)n2)C2CC2)n1 (stereo unspecified) | 0.74 |
| CC(=O)NC[C@]1(O)CCN(C(=O)c2ccc3c(c2)CCC3)C[C@H]1O | 1.75 |
| COc1ncnc2c1CCN(Cc1cccs1)CC2 | 8.55 |
| O=C(c1cc(-c2cccnc2)[nH]n1)N1CCCC(Cc2ccccn2)C1 (stereo unspecified) | 7.5 |
| CC1CCN(C(=O)NCCc2cc(F)ccc2F)C1 (stereo unspecified) | 0.154 |
| Cc1n[nH]c(C)c1CCC(=O)N(C)Cc1cn[nH]c1-c1ccc(F)cc1 | 7.86 |
| Cc1noc(CNC(=O)C(C)(C)NC(=O)OC(C)(C)C)n1 | 13.9 |
| CC(NC(=O)NCCCOC1CCCCC1)c1nncn1C (stereo unspecified) | -7.47 |
| Cc1ncsc1CN1C[C@H](NC(=O)C2CCOCC2)[C@@H](C(C)C)C1 | 6.67 |
| O=C(c1ccc(O)cc1)N1CCN(C(=O)c2ccc3c(c2)COC3)CC1 | -9.75 |
| Cc1ccc(OCC(C)NS(=O)(=O)N(C)C)cc1 (stereo unspecified) | 8.81 |
| CN1CCc2c(CNc3ncccn3)n[nH]c2C1 | -3.21 |
| Cc1nc(CC(=O)NCCN2CCC(c3ccccc3C)C2)cs1 (stereo unspecified) | -40 |
| Cc1n[nH]cc1C(=O)NCc1cccnc1N1CCc2ccccc2C1 | 8.81 |

| Structure (SMILES) | cytotoxicity at 10 µM [%] |
| --- | --- |
| CCc1ncncc1C(=O)N1CCCN(Cc2ccccc2C)CC1 | 0.977 |
| CC(C)(CCS(C)(=O)=O)CNc1ccc2ccc(F)cc2n1 | -6.01 |
| Cn1cnnc1S(=O)(=O)C1CCN(C(=O)c2cccs2)CC1 | 6.03 |
| Cc1c[nH]nc1C1CCCN1Cc1ccncc1 (stereo unspecified) | 13.1 |
| CCN1C(=O)C2(CCOCC2)c2cc(NC(=O)c3cnccn3)ccc21 | -2.98 |
| c1csc(CN2CCC3(COCCN(CC4CC4)C3)C2)n1 (stereo unspecified) | 1.44 |
| Cc1nn(C)c2nc(N(CCOc3ccccc3)CC3CCCO3)sc12 (stereo unspecified) | 46.8 |
| c1cncc(N2CCOCC3(CCCN(Cc4cccs4)C3)C2)c1 (stereo unspecified) | 14.8 |
| O=C(C(c1ccccc1)S(=O)(=O)c1ccccn1)N1CCCCC1 (stereo unspecified) | 5.7 |
| c1cc(-c2noc(-c3cc(C4CC4)on3)n2)cc(N2CCCCC2)n1 | 4.64 |
| O=C(c1cc(=O)[nH][nH]1)N1CCCC2(CCC(=O)N(C3CCCC3)C2)C1 (stereo unspecified) | 0.988 |
| Cc1cccc(CN2CCN(C(=O)c3ccc(C)[nH]c3=O)CC2)c1 | 12.8 |
| Cc1noc(C)c1CC(=O)OCc1nc(N)c2ccccc2n1 | 6.83 |
| CCN1CC2(CC1=O)CN(C(=O)NC(C)C)CCN(C(=O)C(C)C)C2 (stereo unspecified) | 0.508 |
| CN(CC(F)(F)F)C(=O)CN1CCC(c2cc3ccccc3[nH]2)CC1 | 4.93 |
| CC(C)c1noc(CCNC(=O)N2CCC(O)(C(F)(F)F)C2)n1 (stereo unspecified) | 9.74 |
| CCC(CNS(=O)(=O)c1cccc(C(=O)OC)c1)N1CCCC1 (stereo unspecified) | -8.93 |
| Cc1ccsc1CN1CCC(n2cc(C(O)c3ccccc3)nn2)CC1 (stereo unspecified) | 8.69 |
| O=C(NCC(=O)N1CCCC(n2cncn2)C1)OCc1ccccc1 (stereo unspecified) | -13.5 |
| c1ccc2nc(N3CCCCC3)c(NCc3nnc4n3CCC4)nc2c1 | 2.48 |
| Cc1nn(C)c2c(N3CCCC3)nc(C3CC3)nc12 | 0.12 |
| CC(C)C1CN(C(=O)c2ccn(C)c(=O)c2)c2ccccc2N1 (stereo unspecified) | -6.01 |
| Cc1noc(C)c1CN1CCn2cc(CN3CCCCC3)nc2C1 | 8.95 |

| Structure (SMILES) | cytotoxicity at 10 µM [%] |
| --- | --- |
| Cc1ncsc1C(=O)N1CCn2nc(CN3CCSCC3)cc2C1 | -51 |
| CCC(C)N(Cc1cc(C)n[nH]1)Cc1ccccc1Cl (stereo unspecified) | 6.65 |
| CCC(NC1CCCC1)c1ccc(S(C)(=O)=O)cc1 (stereo unspecified) | -3.37 |
| CN(CCCOc1ccccc1)Cc1nc2c(cnn2C)c(=O)[nH]1 | -3.23 |
| Cc1cc(NC(=O)CN(CC(C)O)c2ccccc2)on1 (stereo unspecified) | -2.15 |
| COc1ccc(OC2CCN(C(=O)C3CCCN(C)C3)CC2)cc1 (stereo unspecified) | -59.6 |
| O=C1CCC2(CCCN(C(=O)c3ccco3)CC2)N1 (stereo unspecified) | 3.17 |
| O=C(Nc1ncnc2c1CCC2)c1ccc2c(c1)OCO2 | 4.42 |
| NC(=O)c1cn[nH]c1C1CCCN1C(=O)c1cnccn1 (stereo unspecified) | -6.17 |
| Cn1cc(CC(=O)N2CCC(Nc3cccnn3)CC2)c2ccccc21 | -9.24 |
| O=C(Nc1nccs1)C1CCN(Cc2cccc3c2OCCO3)CC1 | -1.95 |
| O=C(C1CCC2(CCN(Cc3cccnc3)CC2)CO1)N1CCCC1 (stereo unspecified) | -108 |
| CCN1CC(C(=O)NCc2cccc(SC)c2)CC1=O (stereo unspecified) | 4.68 |
| CC(C)C1=NOC2(CCN(S(C)(=O)=O)CC2)C1 | 6.47 |
| N#Cc1ccc(N2CCC(c3nc(C(F)(F)F)c[nH]3)CC2)nc1 | -7.09 |
| CC(=O)N1CCc2[nH]nc(C(=O)N3CCOCC3)c2C1 | -7.37 |
| N#Cc1c(N)nc2c(c1-c1c[nH]nc1C1CCCCC1)COCC2 | 6.75 |
| Cc1cc(C)n(CC2CCCN2CC(=O)Nc2nncs2)n1 (stereo unspecified) | 12.1 |
| Cc1ccc(C2CCCN2S(=O)(=O)N(C)Cc2cnccn2)o1 (stereo unspecified) | 0.78 |
| CS(=O)(=O)NCC(=O)N[C@H]1CN(CC2CC2)C[C@@H]1c1ccccc1 | -0.29 |
| CN(Cc1cccc(C#N)c1)C(=O)C1CC(c2cccc(F)c2)=NO1 (stereo unspecified) | 1.85 |
| CC(=O)N[C@@H]1CN(c2nc(CO)cs2)C[C@H]1c1ccc(C)o1 | -47 |
| CC(COc1ccccc1)NS(C)(=O)=O (stereo unspecified) | -4.05 |

| Structure (SMILES) | cytotoxicity at 10 µM [%] |
| --- | --- |
| O=C(CN1CCCNC1=O)N1CCCC(c2nccs2)C1 (stereo unspecified) | -12.5 |
| Cn1cc(N2CCC3(CCCN(C(=O)c4ccnn4C)C3)C2=O)cn1 (stereo unspecified) | -1.55 |
| Cc1nccn1-c1ccc(=O)n(CCNC(=O)c2ccccn2)n1 | -11.3 |
| O=C1COc2c(cccc2C(=O)N2CCCC(n3cccn3)C2)N1 (stereo unspecified) | -13.8 |
| Nc1nc(O)cc(N2CCC(c3cc(Cc4ccccc4)n[nH]3)CC2)n1 | 1.85 |
| COc1ccc(-c2ccc(C(=O)N3CCOCC3CC(=O)O)o2)cc1 (stereo unspecified) | 1.79 |
| CNC(=O)c1sc(C(NC(=O)c2ccccc2)C2CC2)nc1C (stereo unspecified) | 2.31 |
| CN(C)C1(CNc2nccc(C3CCCC3)n2)CCOCC1 | -1.3 |
| CC(C)N(C)Cc1cnc2n1CCN(Cc1cccc(F)c1)C2 | -2.92 |
| O=C(Cc1ccco1)N1C[C@H]2CCC[C@@]2(COCc2cccnc2)C1 | -115 |
| N#Cc1c(F)cccc1N1CCC(C(=O)Nc2nccs2)CC1 | 0.329 |
| O=C(CC1CC1)N1CCC2(COCc3cnc(N4CCOCC4)nc32)C1 (stereo unspecified) | -82.1 |
| CSCc1noc(C2CCC(=O)N(CCc3ccccc3)C2)n1 (stereo unspecified) | -6.72 |
| CC[C@H]1CN(C(=O)CCn2c(C)cccc2=O)CC[C@@]1(C)O | 8.51 |
| CCC(C)NC(=O)c1nnn(-c2ccc(Br)cc2)n1 (stereo unspecified) | 5.81 |
| Cc1cnc(CC2COCCN(Cc3nccn3C)C2)cn1 (stereo unspecified) | -2.25 |
| COC1CCN(S(=O)(=O)N2CC[C@@](O)(C3CCC3)[C@H](C)C2)CC1 | 6.8 |
| CCc1noc(CC)c1CC(=O)N1CCC(C(=O)NC(C)C)CC1 | -10.9 |
| CC(C)c1nc(C2CCCN2C(=O)c2cc(Cl)c[nH]2)no1 (stereo unspecified) | 0.585 |
